{"source": "ChEMBL document CHEMBL3243947", "about": "(J Med Chem, 1979)", "key": {"[1]": {"experiment": "Octanol-phosphate buffer partition coefficient, log P of the compound", "type": "physicochemical", "summary_of_the_method": "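Compound stock in octanol-saturated buffer, about 0.05 mg/mL. Shaken with octanol 2 h at 37 °C, 200 oscillations/min, then centrifuged 2000 rpm for 4 min. Buffer-phase UV absorbance at λmax near 300 nm measured before and after. P = (Astd − Aext)/(Aext·f), with f the octanol:buffer volume ratio. Run in triplicate.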"}, "[2]": {"experiment": "Negative inotropic activity in New Zealand White rabbit isolated atria assessed as reduction of tissue contractility after 15 mins", "design": "species or system Oryctolagus cuniculus, Cardiac atrium", "details": "0.25 h", "summary_of_the_method": "(§1)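 Isolated atria stabilized 90 min, paced by 2-ms pulses via platinum electrodes near SA node at 2.5× threshold voltage (threshold found at 240 pulses/min, mean of three). MDF averaged over three determinations. Drug added cumulatively without washout, reading 15 min after each dose, until MDF fell ~60%. Percent decrease in MDF or peak height plotted against log molar concentration and fitted by linear regression. Log ED40 read graphically. Three tissues per compound, averaged with SD.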"}, "[3]": {"experiment": "Selectivity index, ratio of pED40 for tissue contractility to pED40 for maximum driving response in New Zealand White rabbit isolated atria", "design": "species or system Oryctolagus cuniculus, Cardiac atrium", "summary_of_the_method": "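Ratio of ED40 for contractility to ED40 for MDF. Both come from the same cumulative 15-min dosing of paced isolated atria, with three tissues per compound.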"}, "[4]": {"test_system": "Heart", "experiment": "Antiarrhythmic activity in New Zealand White rabbit isolated atria assessed as reduction of maximum driving frequency after 15 mins", "type": "functional, Oryctolagus cuniculus", "summary_of_the_method": "as §1"}, "[5]": {"test_system": "Heart", "experiment": "Antiarrhythmic activity in New Zealand White rabbit isolated atria assessed as reduction of maximum driving frequency after 15 mins in presence of 4X10'-8 M propranolol", "type": "functional, Oryctolagus cuniculus", "summary_of_the_method": "as §1"}, "[6]": {"experiment": "Selectivity index, ratio of pED40 for tissue contractility to pED40 for maximum driving response in New Zealand White rabbit isolated atria in presence of 4X10'-8 M propranolol", "design": "species or system Oryctolagus cuniculus, Cardiac atrium"}, "[7]": {"experiment": "Negative inotropic activity in New Zealand White rabbit isolated atria assessed as reduction of tissue contractility after 15 mins in presence of 4X10'-8 M propranolol", "design": "species or system Oryctolagus cuniculus, Cardiac atrium", "details": "0.25 h", "summary_of_the_method": "as §1"}}, "note": "Where a name gives a salt, the structure may show the parent alone."}
{"smiles": "COCCCNCC(O)COc1cccc2ccccc12", "note": "(stereo unspecified)", "values": [{"measurement": "logP", "setting": "[1]", "value": 1.28}, {"measurement": "pED40", "setting": "[2]", "value": 5.4}, {"measurement": "Selectivity Index", "setting": "[3]", "value": 1.5}, {"measurement": "pED40", "setting": "[4]", "value": 5.45}]}
{"smiles": "CC(C)NCC(O)COc1ccc(O)c2ccccc12", "note": "(stereo unspecified) [4-HYDROXYPROPRANOLOL SULFATE]", "values": [{"measurement": "logP", "setting": "[1]", "value": 0.39}, {"measurement": "pED40", "setting": "[2]", "value": 4.39}, {"measurement": "Selectivity Index", "setting": "[3]", "value": 1.8}, {"measurement": "pED40", "setting": "[4]", "value": 4.6}]}
{"smiles": "CC(C)NCC(O)COc1ccc(S(N)(=O)=O)c2ccccc12.Cl", "note": "(stereo unspecified)", "values": [{"measurement": "logP", "setting": "[1]", "value": -0.51}, {"measurement": "pED40", "setting": "[2]", "value": 3.35}, {"measurement": "Selectivity Index", "setting": "[3]", "value": 1.7}, {"measurement": "pED40", "setting": "[4]", "value": 3.58}]}
{"smiles": "CC(C)NCC(O)COc1cccc2ccccc12", "note": "(stereo unspecified) [PROPRANOLOL]", "values": [{"measurement": "pED40", "setting": "[2]", "value": 5.21}, {"measurement": "pED40", "setting": "[4]", "value": 5.43}]}
{"smiles": "C[N+](C)(C)CCCNCC(O)COc1cccc2ccccc12.Cl.[Cl-]", "note": "(stereo unspecified)", "values": [{"measurement": "logP", "setting": "[1]", "value": -1.89}, {"measurement": "pED40", "setting": "[2]", "value": 3.06}, {"measurement": "Selectivity Index", "setting": "[3]", "value": 1.1}, {"measurement": "pED40", "setting": "[4]", "value": 3.08}]}
{"smiles": "CC(C)NCC(O)COc1ccc(Cl)c2ccccc12", "note": "(stereo unspecified)", "values": [{"measurement": "logP", "setting": "[1]", "value": 2}, {"measurement": "pED40", "setting": "[2]", "value": 5.26}, {"measurement": "Selectivity Index", "setting": "[3]", "value": 0.9}, {"measurement": "pED40", "setting": "[4]", "value": 5.2}]}
{"smiles": "CCCCNCC(O)COc1cccc2ccccc12", "note": "(stereo unspecified)", "values": [{"measurement": "logP", "setting": "[1]", "value": 2.08}, {"measurement": "pED40", "setting": "[2]", "value": 5.38}, {"measurement": "Selectivity Index", "setting": "[3]", "value": 1.8}, {"measurement": "pED40", "setting": "[4]", "value": 5.64}]}
{"smiles": "Br.CC(C)NCC(O)COc1c(Br)cc(Br)c2ccccc12", "note": "(stereo unspecified)", "values": [{"measurement": "logP", "setting": "[1]", "value": 2.71}, {"measurement": "pED40", "setting": "[2]", "value": 5.53}, {"measurement": "Selectivity Index", "setting": "[3]", "value": 0.4}, {"measurement": "pED40", "setting": "[4]", "value": 5.1}]}
{"smiles": "Cl.O=C(O)CCCNCC(O)COc1cccc2ccccc12", "note": "(stereo unspecified)", "values": [{"measurement": "logP", "setting": "[1]", "value": 0.21}, {"measurement": "pED40", "setting": "[2]", "value": 3.02}, {"measurement": "Selectivity Index", "setting": "[3]", "value": 2}, {"measurement": "pED40", "setting": "[4]", "value": 3.41}]}
{"smiles": "CC(C)NCC(O)COc1ccc(N)c2ccccc12.Cl", "note": "(stereo unspecified)", "values": [{"measurement": "logP", "setting": "[1]", "value": -0.27}, {"measurement": "pED40", "setting": "[2]", "value": 4.92}, {"measurement": "Selectivity Index", "setting": "[3]", "value": 1.6}, {"measurement": "pED40", "setting": "[4]", "value": 5.02}]}
{"smiles": "Cl.NC(=O)CCCNCC(O)COc1cccc2ccccc12", "note": "(stereo unspecified)", "values": [{"measurement": "logP", "setting": "[1]", "value": 0.31}, {"measurement": "pED40", "setting": "[5]", "value": 4.89}, {"measurement": "Selectivity Index", "setting": "[6]", "value": 1.4}, {"measurement": "pED40", "setting": "[7]", "value": 4.79}]}
{"smiles": "Cl.NCCCNCC(O)COc1cccc2ccccc12", "note": "(stereo unspecified)", "values": [{"measurement": "logP", "setting": "[1]", "value": -0.19}, {"measurement": "pED40", "setting": "[2]", "value": 4.47}, {"measurement": "Selectivity Index", "setting": "[3]", "value": 1}, {"measurement": "pED40", "setting": "[4]", "value": 4.5}]}
